Assay results taken from ChEMBL document CHEMBL2176930, “Structure-based design of novel inhibitors of the MDM2-p53 interaction” (J Med Chem, 2012).
The source made the active and inactive calls. No cut-off for these calls is given here.

Experiments:
[1] = molecular target: T1, Tumour suppressor p53/oncoprotein Mdm2 (Homo sapiens, UniProt Q00987); assay type: protein assay
[2] = molecular target: T1, Tumour suppressor p53/oncoprotein Mdm2; assay type: protein assay; remark: listed apart in the source
SJSA-1 [3] = test: cells; settings: Homo sapiens, SJSA-1, 72 h
CYP3A4 [4] = molecular target: T2, CYP3A4 (Homo sapiens, UniProt P08684); test: Time dependent inhibition of human CYP3A4 assessed as residual activity at 10 uM after 15 mins relative to control; assay type: ADME; settings: read-out: Activity
CYP3A4 [5] = molecular target: T2, CYP3A4; test: Inhibition of human CYP3A4 at 3 uM; assay type: ADME
PXR (NR1I2) = molecular target: T3, PXR (NR1I2) (Homo sapiens, UniProt O75469); test: Activation of human PXR at 2 uM relative to control; settings: read-out: Activity
T3 sequence (O75469 whole entry): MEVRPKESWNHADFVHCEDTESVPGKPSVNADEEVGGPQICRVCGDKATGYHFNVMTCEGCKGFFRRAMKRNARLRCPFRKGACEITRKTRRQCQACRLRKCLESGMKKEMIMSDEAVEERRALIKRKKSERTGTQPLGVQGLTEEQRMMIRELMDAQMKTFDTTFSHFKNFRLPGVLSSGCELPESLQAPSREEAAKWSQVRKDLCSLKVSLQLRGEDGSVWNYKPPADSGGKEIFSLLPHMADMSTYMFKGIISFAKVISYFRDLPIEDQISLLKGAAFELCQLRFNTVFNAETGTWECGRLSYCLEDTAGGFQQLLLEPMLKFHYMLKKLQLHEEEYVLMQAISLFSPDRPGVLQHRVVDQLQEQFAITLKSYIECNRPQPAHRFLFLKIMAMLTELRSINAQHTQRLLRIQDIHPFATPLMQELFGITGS

SJSA-1 [6] = test: Antitumor activity against human SJSA1 cells xenografted in po dosed mouse assessed as tumor growth inhibition administered bid measured twice per weak; assay type: functional, organism-based
Method in brief: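 Female athymic nude mice implanted subcutaneously with 5 × 10^6 SJSA-1 cells. Vehicle or compound at 25, 50, 75 or 100 mg/kg b.i.d. by oral gavage, starting on day 10 at ∼200 mm3 tumours (n = 10/group). Tumour size and body weight measured twice weekly; mean tumour volume ± SEM.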

SJSA-1 [7] = test: Antitumor activity against human SJSA1 cells xenografted in athymic nude mouse assessed as tumor growth regression at 150 mg/kg, po qd for 14 days; assay type: functional, organism-based; design: dose 150 mg/kg
Mus musculus [8] = test: Activity at p53 in human SJSA1 cells xenografted po dosed mouse assessed as induction of p21 mRNA expression administered qd for 4 days by RT-PCR analysis relative to control; assay type: functional, organism-based; settings: SJSA-1
Method in brief: (§1)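 Female athymic nude mice carrying subcutaneous SJSA-1 tumours (5 × 10^6 cells implanted; dosing at ∼175 mm3). Oral dosing q.d. for 4 days. Tumours were snap-frozen and p21 mRNA measured by quantitative RT-PCR. Reported as mean fold induction over vehicle tumours, with SEM.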

[9] = Volume of distribution in cynomolgus monkey; assay type: ADME, organism-based, Macaca fascicularis; settings: in vivo
[10] = Volume of distribution at steady state in mouse; assay type: ADME, organism-based; settings: in vivo, read-out: Vdss
Mus musculus [11] = test: Activity at p53 in human SJSA1 cells xenografted mouse assessed as induction of p21 mRNA expression at 150 mg/kg, qd for 4 days by RT-PCR analysis; assay type: functional, organism-based; design: dose 150 mg/kg; settings: SJSA-1
Method in brief: as §1

SJSA-1 [12] = test: animal or person; settings: Mus musculus, SJSA-1, po, 336 h
[13] = Volume of distribution at steady state in rat; assay type: ADME, organism-based; settings: in vivo, read-out: Vdss
SJSA-1 [14] = test: Antitumor activity against human SJSA1 cells xenografted in po dosed athymic nude mouse assessed as tumor growth inhibition administered qd after 14 days
Mus musculus [15] = test: Activity at p53 in human SJSA1 cells xenografted po dosed mouse assessed as induction of p21 mRNA expression administered once measured after 6 hrs by RT-PCR analysis; settings: SJSA-1
[16] = Plasma clearance in mouse; assay type: ADME, organism-based
[17] = Oral bioavailability in mouse; assay type: ADME, organism-based; settings: in vivo
[18] = Plasma clearance in rat; assay type: ADME, organism-based
SJSA-1 [19] = test: animal or person; settings: Mus musculus, SJSA-1, po, 336 h, read-out: TGI
[20] = Intrinsic clearance in human hepatocytes assessed per million cells; assay type: ADME, cell-based, Hepatocyte; settings: read-out: CLH
[21] = Oral bioavailability in rat; assay type: ADME, organism-based; settings: in vivo
HCT-116 = test: Induction of p21 mRNA expression in p53 deficient human HCT116 cells after 7 hrs by RT-PCR analysis; assay type: functional, cell-based
Method in brief: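 HCT116 p53−/− cells exposed to compound for 7 h. Total RNA extracted and p21 mRNA quantified by quantitative RT-PCR.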

T2 sequence (P08684 whole entry): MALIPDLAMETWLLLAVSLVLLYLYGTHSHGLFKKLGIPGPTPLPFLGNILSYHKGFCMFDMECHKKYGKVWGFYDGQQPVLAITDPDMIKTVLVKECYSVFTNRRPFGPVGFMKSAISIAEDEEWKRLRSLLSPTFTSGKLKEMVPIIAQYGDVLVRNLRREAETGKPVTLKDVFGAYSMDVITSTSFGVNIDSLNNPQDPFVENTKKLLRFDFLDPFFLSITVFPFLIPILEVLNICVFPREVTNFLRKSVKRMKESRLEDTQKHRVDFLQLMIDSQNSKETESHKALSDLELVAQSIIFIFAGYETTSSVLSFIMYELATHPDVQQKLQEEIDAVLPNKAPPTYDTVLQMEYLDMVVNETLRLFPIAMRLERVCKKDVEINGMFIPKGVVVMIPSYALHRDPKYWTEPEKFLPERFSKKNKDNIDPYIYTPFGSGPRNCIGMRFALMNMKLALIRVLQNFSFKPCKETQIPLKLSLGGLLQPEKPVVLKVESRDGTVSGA
T1 sequence (P04637 whole entry): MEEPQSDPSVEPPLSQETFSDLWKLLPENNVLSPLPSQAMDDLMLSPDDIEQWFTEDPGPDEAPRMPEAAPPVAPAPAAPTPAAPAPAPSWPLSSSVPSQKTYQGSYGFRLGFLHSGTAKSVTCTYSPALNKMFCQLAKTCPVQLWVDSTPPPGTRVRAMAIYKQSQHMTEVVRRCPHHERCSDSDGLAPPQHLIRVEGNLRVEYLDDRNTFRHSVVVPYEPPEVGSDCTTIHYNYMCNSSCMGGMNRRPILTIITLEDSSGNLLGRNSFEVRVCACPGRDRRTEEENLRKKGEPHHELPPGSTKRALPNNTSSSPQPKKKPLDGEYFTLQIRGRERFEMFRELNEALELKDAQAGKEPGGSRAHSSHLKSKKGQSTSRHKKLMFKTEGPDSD
T1 sequence (Q00987 whole entry): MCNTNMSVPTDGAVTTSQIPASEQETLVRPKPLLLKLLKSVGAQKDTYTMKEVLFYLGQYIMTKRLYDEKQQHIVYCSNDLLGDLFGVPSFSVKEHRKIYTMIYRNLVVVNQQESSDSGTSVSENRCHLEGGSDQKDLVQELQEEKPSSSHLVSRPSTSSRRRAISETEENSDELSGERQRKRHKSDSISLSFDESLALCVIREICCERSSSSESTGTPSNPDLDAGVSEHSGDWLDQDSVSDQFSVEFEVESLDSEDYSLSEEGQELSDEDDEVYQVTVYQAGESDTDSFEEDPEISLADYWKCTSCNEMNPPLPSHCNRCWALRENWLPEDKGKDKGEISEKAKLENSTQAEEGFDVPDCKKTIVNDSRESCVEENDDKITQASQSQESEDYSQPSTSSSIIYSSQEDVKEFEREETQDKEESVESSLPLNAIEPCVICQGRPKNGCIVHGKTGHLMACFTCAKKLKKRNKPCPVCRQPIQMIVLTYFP

| SMILES | IC50 [1] | IC50 [2] | other results |
| --- | --- | --- | --- |
| CCOC(=O)[C@@H](CC)N1C(=O)CC[C@H](c2cccc(Cl)c2)[C@H]1c1ccc(Cl)cc1 (racemic) | > 30 µM | 3.5 µM | – |
| CC[C@@H](C(=O)OC(C)(C)C)N1C(=O)[C@@H](Cc2nnn[nH]2)C[C@H](c2cccc(Cl)c2)[C@H]1c1ccc(Cl)cc1 | 0.0203 µM | 0.0018 µM | IC50 (SJSA-1 [3]): 0.312 µM |
| CCOC(=O)[C@H](C)N1C(=O)CC[C@H](c2cccc(Cl)c2)[C@H]1c1ccc(Cl)cc1 (racemic) | > 30 µM | 1.7 µM | – |
| CC[C@@H](C(=O)OC(C)(C)C)N1C(=O)[C@@](C)(Cc2nnn[nH]2)C[C@H](c2cccc(Cl)c2)[C@H]1c1ccc(Cl)cc1 | 0.009 µM | 0.0009 µM | activity at 0.25 h, 10 µM (CYP3A4 [4]): 30%; inhibition at 3 µM (CYP3A4 [5]): 80%; activity at 2 µM (PXR (NR1I2)): 65%; IC50 (SJSA-1 [3]): 0.17 µM |
| CC[C@@H]([C@H](C)O)N1C(=O)[C@@](C)(CC(=O)O)C[C@H](c2cccc(Cl)c2)[C@H]1c1ccc(Cl)cc1 | – | – | Activity (SJSA-1 [6]): Dose-dependent effect; Activity (SJSA-1 [7]): Active; Activity (Mus musculus [8]): Dose-dependent effect; Vd [9]: 6.2 L/kg; Vd [10]: 5.2 L/kg; Activity (Mus musculus [11]): Dose-dependent effect; ED50 (SJSA-1 [12]): 78 mg/kg; Vd [13]: 12 L/kg |
| CCC(CC)N1C(=O)[C@@](C)(CC(=O)O)C[C@H](c2cccc(Cl)c2)[C@H]1c1ccc(Cl)cc1 | – | – | IC50 (SJSA-1 [3]): 0.54 µM |
| CC(C)CN1C(=O)CC[C@H](c2cccc(Cl)c2)[C@H]1c1ccc(Cl)cc1 (racemic) | > 30 µM | 2.3 µM | – |
| N#CC[C@H]1C[C@H](c2cccc(Cl)c2)[C@@H](c2ccc(Cl)cc2)N(CC2CC2)C1=O | > 30 µM | 2.34 µM | – |
| O=C(O)CC[C@@H]1C[C@H](c2cccc(Cl)c2)[C@@H](c2ccc(Cl)cc2)N(CC2CC2)C1=O | 6.64 µM | 0.34 µM | – |
| CC[C@@H](C(=O)OC(C)(C)C)N1C(=O)[C@@](C)(CC(=O)O)C[C@H](c2cccc(Cl)c2)[C@H]1c1ccc(Cl)cc1 | – | – | TGI (SJSA-1 [14]): Dose-dependent effect; Activity (Mus musculus [15]): Dose-dependent effect; clearance [16]: 1.5 L/h/kg; bioavailability [17]: 36%; clearance [18]: 2.7 L/h/kg; activity at 0.25 h, 10 µM (CYP3A4 [4]): 77%; inhibition in vivo at 200 mg/kg (SJSA-1 [19]): 91%; Vd [10]: 1.3 L/kg; hepatocyte CLint [20]: 26 µL/min/1e6 cells; inhibition at 3 µM (CYP3A4 [5]): 40%; bioavailability [21]: 77%; activity at 2 µM (PXR (NR1I2)): 27%; ED50 (SJSA-1 [12]): 118 mg/kg; Activity (HCT-116): inactive; Vd [13]: 1.5 L/kg |
| CCCN1C(=O)CC[C@H](c2cccc(Cl)c2)[C@H]1c1ccc(Cl)cc1 (racemic) | > 30 µM | 1.9 µM | – |
| O=C1CC[C@@H](c2cccc(Cl)c2)[C@H](c2ccc(Cl)cc2)N1CC1CC1 | > 30 µM | > 30 µM | – |
| COC(=O)CN1C(=O)CC[C@H](c2cccc(Cl)c2)[C@H]1c1ccc(Cl)cc1 (racemic) | > 30 µM | 5.5 µM | – |
| O=C1CC[C@H](c2cccc(Cl)c2)[C@@H](c2ccc(Cl)cc2)N1 (racemic) | > 30 µM | 10 µM | – |
| CCCCN1C(=O)CC[C@H](c2cccc(Cl)c2)[C@H]1c1ccc(Cl)cc1 (racemic) | > 30 µM | 2.7 µM | – |
| C=CC[C@H]1C[C@H](c2cccc(Cl)c2)[C@@H](c2ccc(Cl)cc2)N(CC2CC2)C1=O | > 30 µM | 6.5 µM | – |
| CCC[C@@H](C(=O)OCC)N1C(=O)CC[C@H](c2cccc(Cl)c2)[C@H]1c1ccc(Cl)cc1 (racemic) | > 30 µM | 1.4 µM | – |
| O=C1CC[C@H](c2cccc(Cl)c2)[C@@H](c2ccc(Cl)cc2)N1CC1CC1 (racemic) | – | 1.5 µM | – |
| CCOC(=O)[C@H](CC)N1C(=O)CC[C@H](c2cccc(Cl)c2)[C@H]1c1ccc(Cl)cc1 (racemic) | 18.7 µM | 0.94 µM | – |
| O=C(O)CC[C@H]1C[C@H](c2cccc(Cl)c2)[C@@H](c2ccc(Cl)cc2)N(CC2CC2)C1=O | 6.63 µM | 0.57 µM | – |
| O=C1CC[C@H](c2cccc(Cl)c2)[C@@H](c2ccc(Cl)cc2)N1Cc1ccccc1 (racemic) | > 30 µM | 5.4 µM | – |
| O=C1CC[C@H](c2cccc(Cl)c2)[C@@H](c2ccc(Cl)cc2)N1CC1CC1 | > 30 µM | 0.82 µM | – |
